# M4 PAM: CHRM4 positive allosteric modulation. P08173. CHO-K1 hM4/Gqi5, Fluo-8 calcium fluorescence, ACh EC20; 0% = ACh EC20, 100% = maximal ACh. activation, % at 3 µM. 0.4% of 360,000 active;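 active = activation above its plate's cutoff, the mean activation of sample wells plus 3 SD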
# Target sequence (P08173 whole entry, looked up): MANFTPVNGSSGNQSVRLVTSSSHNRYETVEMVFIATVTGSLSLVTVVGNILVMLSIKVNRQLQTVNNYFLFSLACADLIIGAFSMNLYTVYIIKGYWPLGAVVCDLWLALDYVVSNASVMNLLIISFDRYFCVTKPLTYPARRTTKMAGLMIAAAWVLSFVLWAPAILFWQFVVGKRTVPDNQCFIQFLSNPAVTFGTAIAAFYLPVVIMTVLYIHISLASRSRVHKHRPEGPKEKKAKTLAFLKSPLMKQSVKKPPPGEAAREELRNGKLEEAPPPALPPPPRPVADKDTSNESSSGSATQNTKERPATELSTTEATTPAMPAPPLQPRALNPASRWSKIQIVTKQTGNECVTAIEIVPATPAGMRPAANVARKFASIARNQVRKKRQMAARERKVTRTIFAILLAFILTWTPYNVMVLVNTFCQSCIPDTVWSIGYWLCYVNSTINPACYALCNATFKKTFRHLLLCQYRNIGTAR
# CHRM5 antagonist: blocks acetylcholine activation of human M5 receptor. CHO-hM5 cells, Fluo-8 calcium fluorescence, ACh EC80. inhibition, % at 3 µM. 0.59% of 360,000 active;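 active = inhibition above a per-plate cutoff, the mean of that plate's test compounds plus 3 SD, cut at about 27% in these data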;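 also: 0% = acetylcholine EC80 with DMSO and 100% = DMSO without agonist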
# CHRM4 antagonist: blocks acetylcholine activation of human M4 receptor; P08173; CHO-hM4 cells, ACh EC80, Fluo-8 calcium fluorescence; inhibition, % at 3 µM; 0.73% of 360,000 active; AID 624125;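 active = inhibition above its plate's cutoff, the mean inhibition of sample wells plus 3 SD, cut at about 27% in these data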;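 also: 0% = acetylcholine EC80 with DMSO and 100% = DMSO without agonist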
# M5 PAM: potentiates acetylcholine response at human M5 receptor; P08912; CHO-K1 hM5, Fluo-8 calcium, ACh EC20 PAM; 0% = ACh EC20, 100% = ACh EC100; activation, % at 3 µM; 0.3% of 360,000 active;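 active = activation above the run cutoff, the mean activation of all test compounds plus 3 SD, cut at about 18% in these data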
#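 system = human M5 receptor in CHO-K1 cells | compound = one concentration, 3 µM final (nominal) | schedule = Post-acetylcholine fluorescence recording 140 s | signal = Fluo-8 calcium dye fluorescence, kinetic read | benchmarks = low control EC20 acetylcholine (0%), high control EC100 acetylcholine (100%) | repeats = singlicate, one well per test compound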
# M5 ag: agonists of human muscarinic M5 receptor (CHRM5) | P08912 | CHO-K1 hM5 cells, Fluo-8 calcium fluorescence; 0% DMSO wells, 100% maximal acetylcholine response | AID 624037 | 0.19% of 360,000 active | activation, % at 3 µM;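 active = activation above the run's mean over test compounds plus 3 SD, cut at about 23% in these data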;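 also: signal is peak over basal fluorescence ratio across the kinetic read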
# M4 ag: CHRM4 agonism in calcium assay. P08173. CHO-K1 hM4/Gqi5, Fluo-8 calcium fluorescence; vehicle 0%, full acetylcholine response 100%. activation, % at 3 µM. 0.14% of 360,000 active;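 active = activation above the run mean over all test wells plus 3 SD, cut at about 32% in these data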;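 also: peak over basal fluorescence ratio per well then scaled between controls; 0% = DMSO wells and 100% = acetylcholine at EC100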
# Active calls of the source: *. Rows were chosen to be rich in hits. Some 1.9% of all compounds tested hit in one or more screens of this group.
SMILES,M4 PAM,CHRM5 antagonist,CHRM4 antagonist,M5 PAM,M5 ag,M4 ag
COc1ccc(/C=C/C(=O)NC(=S)N2CCN(c3ccccn3)CC2)cc1OC,-16.2,19.0,11.1,-14.0,-2.5,13.2
COc1ccc(CC(=O)Nc2nc(-c3ccc(OC)c(OC)c3)cs2)cc1OC,-0.8,-0.7,-13.7,-12.4,23.4*,25.1
COc1ccc(-c2csc(NC(=O)c3ccccc3S(C)(=O)=O)n2)cc1,0.3,4.5,-3.5,-5.9,3.3,10.3
CCc1ccc(NC(=O)C(C)OC(=O)/C=C/c2ccc(O)c(OC)c2)cc1 (stereo not given),-9.6,14.4,5.7,-14.8,34.6*,27.1
Cc1cnc(CN(C)C(=O)C2CCC(=O)N(CCc3ccc(Cl)cc3)C2)[nH]1 (stereo not given),-1.4,5.9,0.4,1.8,-0.2,0.1
O=C(COC(=O)C1CC1)Nc1ccc(OC(F)F)cc1,3.6,-2.5,28.6*,5.2,0.8,2.1
OC(COc1ccccc1)CN1CCN(C(c2ccccc2)c2ccccc2)CC1 (stereo not given),-12.6,17.4,16.7,-31.6,-24.9,-1.1
CCCN(C#N)c1nc(NCC)nc(NC(C)C)n1,10.2,53.2*,-1.6,-0.6,8.9,-0.5
Cc1cccc(NC(=S)NC(=O)CCc2ccccc2)c1,-1.7,-3.5,-0.7,-1.6,-5.8,-1.8
Cc1ccn2c(NCc3ccccc3)c(-c3cccc(SC4CCCCC4)c3)nc2c1,-7.7,12.7,10.9,-10.9,-6.5,4.0
Cc1[nH]c2ccccc2c1CCNS(=O)(=O)c1ccc(S(N)(=O)=O)cc1,15.9*,4.4,-10.2,12.9,-1.4,2.0
O=C(Cn1nnc(-c2ccc([N+](=O)[O-])cc2)n1)NNC(=O)c1ccccc1,-1.7,31.1*,14.6,-7.5,-4.0,2.3
CC(=O)NC(=S)Nc1ccc(NC(=S)NC(=O)/C=C/c2ccco2)cc1,34.0*,10.8,-19.0,9.8,24.9*,1.4
Cc1c(NC(=O)Nc2ccc(Cl)c(Cl)c2)c(=O)n(-c2ccccc2)n1C,0.3,30.4*,10.1,-15.2,0.4,11.6
CCCCN1C2=C(C(=O)CC(C)(C)C2)C(c2ccccc2)C2=C1c1ccccc1C2=O (stereo not given),7.5,0.8,-13.6,-3.1,-3.2,1.8
COc1ccccc1Cc1c(-c2ccco2)nc2cc(C)c(Br)c(C)n12,6.0,-2.5,-6.7,0.6,2.8,0.3
O=C(Nc1cccnc1)OCc1ccccc1,2.1,-37.3,-1.1,-2.3,8.8,1.5
Cc1ccccc1N(CC(=O)N1CCc2ccccc2C1)S(C)(=O)=O,2.2,0.8,-2.4,9.2,-6.3,0.6
CCCCN(C)C1=CC2=CC(=C(C#N)C#N)CCC2CC1 (stereo not given),-24.7,84.0*,81.1*,-24.2,670.4*,439.2*
Cc1cc(C(=O)N/N=C/c2c(C)nn(-c3ccccc3)c2C)n[nH]1,-6.2,-13.4,-2.0,18.7*,-1.7,1.3
CC1CCN(c2c(NCC3CCC(C(=O)NC4CCCCCC4)CC3)c(=O)c2=O)CC1 (stereo not given),15.3,-1.5,30.7*,1.8,0.1,0.6
COc1ccc(NC(=O)COc2ccc(N(C)S(=O)(=O)c3ccc(Cl)cc3)cc2)cc1OC,-8.8,29.1*,12.1,-34.1,7.2,19.8
CCCNC(=O)C1(C)CCCN(Cc2ccc(-c3ccccc3)o2)C1 (stereo not given),-0.6,4.0,-9.1,-3.2,-0.7,0.8
CCOCCCNC(=O)C(NC(=O)Cc1cccs1)c1ccc(C)cc1 (stereo not given),21.0*,8.7,-4.2,5.8,2.5,0.2
COc1ccc(CC(N)c2csc(NC(=O)Nc3ccccc3-c3ccccc3)n2)cc1 (stereo not given),-6.3,15.2,21.6,-6.8,0.7,18.8
SMILES,M4 PAM,CHRM5 antagonist,CHRM4 antagonist,M5 PAM,M5 ag,M4 ag
CCOC(=O)c1cnc(SCCc2ccccc2)nc1N,34.8*,-6.7,2.1,3.4,-4.8,-2.9
CCCS(=O)(=O)NC(=O)C1(C)CCN(C(=O)c2ccc3ccccc3c2)C1 (stereo not given),4.7,1.4,-6.0,0.1,0.3,0.3
Cc1cccc(C)c1N1C(=O)c2ccccc2NC(=O)C1C(=O)NCC(C)C (stereo not given),-0.5,0.9,-5.2,-1.5,1.4,0.8
CN(C)c1ccc2nc3c(=O)[nH]c(=O)nc-3n(CC(O)C(O)C(O)CO)c2c1 (stereo not given),-12.0,1.0,13.4,0.8,11.8,47.6*
O=[N+]([O-])c1nccn1C1C=CC(O)C(CO)O1 (stereo not given),7.6,1.9,-1.4,-3.7,3.6,0.8
CCC(C)Sc1cc(-c2nc3cc(C)ccn3c2NC2CCCCC2)ccc1OC (stereo not given),-9.7,18.6,9.6,-12.4,-4.5,6.7
COc1ccc2c(c1)OC[C@H]1[C@H]2N2C(=O)c3ccc(C)cc3NC(=O)[C@@]2(C)[C@H]1c1ccccc1,5.6,4.5,-6.7,-1.8,-2.2,2.9
Cn1c(-c2ccccc2)c(Sc2ccccc2)c2cc(-c3ccc4[nH]ccc4c3)ccc21,4.1,-7.2,-4.2,-0.6,5.5,0.7
COc1ccc(NC(=O)C2c3ccccc3OCC(=O)N2Cc2ccco2)cc1 (stereo not given),2.3,1.4,1.8,-0.7,-0.7,-1.0
CC(=O)OCC(=O)[C@@]1(O)CC[C@H]2[C@@H]3CCC4=CC(=O)C=C[C@]4(C)[C@@]3(Cl)[C@@H](Cl)C[C@@]21C,2.6,8.7,2.5,-17.6,43.2*,0.4
COc1ccc(NC(=O)N2CCN(c3nc(-c4cccc(OC)c4)cs3)CC2)cc1,-5.4,16.9,12.4,-17.3,2.5,16.4
CN1CCCC1CCOC(C)(c1ccccc1)c1ccc(Cl)cc1 (stereo not given),-17.9,98.5*,97.6*,-18.3,2.5,14.5
CC(C)C(C)NC(=O)CN1C(=O)NC2(CCCc3ccccc32)C1=O (stereo not given),-4.4,4.5,3.6,-4.1,-1.0,0.3
CSc1sc(C(=O)NCC2CC2)c2c1S(=O)(=O)N(C)c1ccccc1-2,-8.6,8.8,-10.0,-12.5,2.5,7.5
CCOc1ccc(S(=O)(=O)NC(Cc2cnc[nH]2)C(=O)O)cc1 (stereo not given),21.1*,5.0,-6.3,9.1,4.5,3.5
S=C1NC[C@H](Cc2ccccc2)N1CC1CCN(CCCCc2ccccc2)CC1,-15.0,23.0,27.5*,-14.9,-3.4,3.4
C=CC[n+]1ccc(/C=C2\C=Cc3cc(C)ccc3N2CC)c2ccccc21,-12.5,35.0*,15.2,-17.5,1.0,4.5
O=C1CC(c2ccccc2)CC2=C1C1(CCCC1)N=C(Nc1nc3ccccc3o1)N2 (stereo not given),-2.8,5.3,-0.7,-1.5,1.3,-0.4
CCCc1ncc(C(O)(c2ccccc2)c2ccccc2)n1C,-17.9,58.5*,62.5*,-20.0,-10.7,2.3
Nc1nonc1NN=C1CCCCC1,8.9,-15.8,-10.8,20.9*,2.8,1.5

# Bioassay records: PubChem, The Scripps Research Institute Molecular Screening Center
